ChEMBL document CHEMBL1649258, “Combined inactivation of lon and ycgE decreases multidrug susceptibility by reducing the amount of OmpF porin in Escherichia coli” (2009)
Values after ≈ are worked out from the molar mass of the structure shown.

Legend:
Type in all cases: functional
[1] = tested on: Escherichia coli; assay: Antibacterial activity against wild-type Escherichia coli AG100 harboring Tn5 insertion in ycgE gene at 37 degC by Etest method
[2] = tested on: Escherichia coli; assay: Antibacterial activity against wild-type Escherichia coli AG100 harboring IS186 insertion in lon3 gene, Tn5 insertion in ycgE gene and plasmid pMPM carrying ompF gene at 26 degC by Etest method
[3] = tested on: Escherichia coli; assay: Antibacterial activity against wild-type Escherichia coli AG100 harboring IS186 insertion in lon3 gene at 37 degC by Etest method
[4] = tested on: Escherichia coli; assay: Antibacterial activity against wild-type Escherichia coli AG100 harboring IS186 insertion in lon3 gene and Tn5 insertion in ycgE gene at 37 degC by Etest method
[5] = tested on: Escherichia coli; assay: Antibacterial activity against wild-type Escherichia coli AG100 at 26 degC by Etest method
[6] = tested on: Escherichia coli; assay: Antibacterial activity against ompF-deficient Escherichia coli AG100 harboring IS186 insertion in lon3 gene and Tn5 insertion in ycgE gene at 37 degC by Etest method
[7] = tested on: Escherichia coli; assay: Antibacterial activity against wild-type Escherichia coli AG100 at 37 degC by Etest method
[8] = tested on: Escherichia coli; assay: Antibacterial activity against wild-type Escherichia coli AG100 harboring IS186 insertion in lon3 gene, Tn5 insertion in ycgE gene and plasmid pMPM at 26 degC by Etest method
[9] = tested on: Escherichia coli; assay: Antibacterial activity against wild-type Escherichia coli AG100 harboring IS186 insertion in lon3 gene and Tn5 insertion in ycgE gene at 26 degC by Etest method
[10] = tested on: Escherichia coli; assay: Antibacterial activity against ompF-deficient Escherichia coli AG100 at 37 degC by Etest method
[11] = tested on: Escherichia coli; assay: Antibacterial activity against ompF-deficient Escherichia coli AG100 harboring IS186 insertion in lon3 gene and Tn5 insertion in ycgE gene at 26 degC by Etest method
[12] = tested on: Escherichia coli; assay: Antibacterial activity against wild-type Escherichia coli AG100 harboring marR mutant gene at 37 degC by Etest method
[13] = tested on: Escherichia coli; assay: Antibacterial activity against wild-type Escherichia coli AG100 harboring marR mutant gene at 26 degC by Etest method
[14] = tested on: Escherichia coli; assay: Antibacterial activity against wild-type Escherichia coli AG100 harboring IS186 insertion in lon3 gene at 26 degC by Etest method
[15] = tested on: Escherichia coli; assay: Antibacterial activity against wild-type Escherichia coli AG100 harboring Tn5 insertion in ycgE gene at 26 degC by Etest method
[16] = tested on: Escherichia coli; assay: Antibacterial activity against ompF-deficient Escherichia coli AG100 at 26 degC by Etest method
[17] = tested on: Escherichia coli; assay: Antibacterial activity against wild-type Escherichia coli AG100 harboring IS186 insertion in lon3 gene, Tn5 insertion in ycgE gene, plasmid pET21b and pACT7SP at 26 degC by Etest method
Summary of the method: (§1)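 MIC by Etest on LB agar at 26°C for the lon ycgE strain with pACT7Sp plus pET21b or pET21b-ompF; plates contained 100 μg/ml ampicillin, 50 μg/ml spectinomycin and 0.1 mM IPTG to induce OmpF; averages of at least four measurements.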

[18] = tested on: Escherichia coli; assay: Antibacterial activity against wild-type Escherichia coli AG100 harboring IS186 insertion in lon3 gene, Tn5 insertion in ycgE gene, plasmid pET21b carrying ompF gene and pACT7SP at 26 degC by Etest method; summary of the method: as §1

Structure (SMILES)	MIC [1] [µg/mL]	MIC [2] [µg/mL]	MIC [3] [µg/mL]	MIC [4] [µg/mL]	MIC [5] [µg/mL]	MIC [6] [µg/mL]	MIC [7] [µg/mL]	MIC [8] [µg/mL]	MIC [9] [µg/mL]	MIC [10] [µg/mL]	MIC [11] [µg/mL]	MIC [12] [µg/mL]	MIC [13] [µg/mL]	MIC [14] [µg/mL]	MIC [15] [µg/mL]	MIC [16] [µg/mL]	MIC [17] [µg/mL]	MIC [18] [µg/mL]
CC1(C)S[C@@H]2[C@H](NC(=O)[C@H](N)c3ccccc3)C(=O)N2[C@H]1C(=O)O [AMPICILLIN]	1 (≈ 2.86 µM)	1.5 (≈ 4.29 µM)	1 (≈ 2.86 µM)	1.7 (≈ 4.87 µM)	0.75 (≈ 2.15 µM)	2.2 (≈ 6.3 µM)	1 (≈ 2.86 µM)	2.3 (≈ 6.58 µM)	1.8 (≈ 5.15 µM)	1.83 (≈ 5.24 µM)	2.3 (≈ 6.58 µM)	3 (≈ 8.59 µM)	4 (≈ 11.4 µM)	0.83 (≈ 2.38 µM)	0.75 (≈ 2.15 µM)	1.5 (≈ 4.29 µM)		
CO[C@@]1(NC(=O)Cc2cccs2)C(=O)N2C(C(=O)O)=C(COC(N)=O)CS[C@@H]21 [CEFOXITIN]	1.7 (≈ 3.98 µM)	1 (≈ 2.34 µM)	1.7 (≈ 3.98 µM)	4 (≈ 9.36 µM)	0.75 (≈ 1.75 µM)	3 (≈ 7.02 µM)	1.5 (≈ 3.51 µM)	6 (≈ 14 µM)	4 (≈ 9.36 µM)	3 (≈ 7.02 µM)	4.7 (≈ 11 µM)	6 (≈ 14 µM)	7.3 (≈ 17.1 µM)	0.92 (≈ 2.15 µM)	0.92 (≈ 2.15 µM)	3 (≈ 7.02 µM)		
CC(=O)OCC1=C(C(=O)O)N2C(=O)[C@@H](NC(=O)Cc3cccs3)[C@H]2SC1 [CEPHALOTHIN]	2.3 (≈ 5.8 µM)	2 (≈ 5.04 µM)	2 (≈ 5.04 µM)	4.7 (≈ 11.9 µM)	1 (≈ 2.52 µM)	4.7 (≈ 11.9 µM)	2 (≈ 5.04 µM)	5.3 (≈ 13.4 µM)	6 (≈ 15.1 µM)	4.7 (≈ 11.9 µM)	6.7 (≈ 16.9 µM)	9.3 (≈ 23.5 µM)	10.7 (≈ 27 µM)	1.2 (≈ 3.03 µM)	1.3 (≈ 3.28 µM)	4.7 (≈ 11.9 µM)		
O=C(N[C@H](CO)[C@H](O)c1ccc([N+](=O)[O-])cc1)C(Cl)Cl [CHLORAMPHENICOL]	4 (≈ 12.4 µM)		4 (≈ 12.4 µM)	9.3 (≈ 28.8 µM)	4 (≈ 12.4 µM)	10.7 (≈ 33.1 µM)	4 (≈ 12.4 µM)		12 (≈ 37.1 µM)	6.7 (≈ 20.7 µM)	13.3 (≈ 41.2 µM)	21 (≈ 65 µM)	24 (≈ 74.3 µM)	4 (≈ 12.4 µM)	4 (≈ 12.4 µM)	6 (≈ 18.6 µM)		
C[C@H]1c2cccc(O)c2C(=O)C2=C(O)[C@]3(O)C(=O)C(C(N)=O)=C(O)[C@@H](N(C)C)[C@@H]3[C@@H](O)[C@@H]21.O [DOXYCYCLINE]	1.17		1.17	2	0.5	2	1		2	2	2	3.3	3.7	0.75	0.83	2	2	0.75
CCn1cc(C(=O)O)c(=O)c2ccc(C)nc21 [NALIDIXIC ACID]	4 (≈ 17.2 µM)	3 (≈ 12.9 µM)	4 (≈ 17.2 µM)	4 (≈ 17.2 µM)	4 (≈ 17.2 µM)	4 (≈ 17.2 µM)	4 (≈ 17.2 µM)	3 (≈ 12.9 µM)	3.3 (≈ 14.2 µM)	4 (≈ 17.2 µM)	3.3 (≈ 14.2 µM)	10.7 (≈ 46.1 µM)	6.7 (≈ 28.8 µM)	3.7 (≈ 15.9 µM)	3.7 (≈ 15.9 µM)	3.3 (≈ 14.2 µM)	3 (≈ 12.9 µM)	3 (≈ 12.9 µM)
CN(C)[C@@H]1C(O)=C(C(N)=O)C(=O)[C@@]2(O)C(O)=C3C(=O)c4c(O)cccc4[C@@](C)(O)[C@H]3C[C@@H]12 [TETRACYCLINE]	1 (≈ 2.25 µM)		1 (≈ 2.25 µM)	2 (≈ 4.5 µM)	0.5 (≈ 1.13 µM)	2 (≈ 4.5 µM)	1 (≈ 2.25 µM)		2 (≈ 4.5 µM)	1.83 (≈ 4.12 µM)	2 (≈ 4.5 µM)	4 (≈ 9 µM)	6 (≈ 13.5 µM)	0.5 (≈ 1.13 µM)	0.5 (≈ 1.13 µM)	2 (≈ 4.5 µM)		
